In the library only some 1.3% were active in any assay of this set; here they are far more common.
G6PDH counter: L. mesenteroides G6PDH inhibitors, counter-screen for G6PDH-coupled screening assays, biochemical, Leuconostoc mesenteroides enzyme; inhibition, % at 5 µM; glucose-6-phosphate dehydrogenase [Leuconostoc mesenteroides]; Purified L. mesenteroides G6PDH, diaphorase/resazurin coupled fluorescence, 45 min; AID 1020, 2008; actives 0.12% (n = 200,000); in the data active = inhibition above about 50%
Diaph act CS: compounds boosting diaphorase resazurin reduction – biochemical, uHTS, resorufin fluorescence, counter-screen for diaphorase-coupled primary assays, primary screen | activation factor at 20 µM | actives 0.005% (n = 190,000) | Diaphorase/resazurin coupled assay, 16 min; stronger effect = higher value; 1 = vehicle wells, 0 = NADH-free wells;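 active = diaphorase activity raised at least twofold by the compound at 20 µM; inactive = activation factor below 2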
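Test system: Clostridium kluyveri diaphorase, purified enzyme. Buffer or medium: 50 mM HEPES pH 7.4 buffer plus MgCl2 and Tween 20. Also added: 0.114 mM NADH and 0.1 mM resazurin, final amounts. Dosing: compound 20 µM once, DMSO 1%. Schedule: 16 min enzyme reaction, ambient temperature. Detection: fluorescence of resorufin, 544 nm excitation, 590 nm emission.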
Diaph inh CS: diaphorase inhibitors and chemical oxidizers, primary screen, counter-screen for diaphorase-coupled primary assays, biochemical, uHTS, resorufin fluorescence | diaphorase resazurin-to-resorufin fluorescence, NADH, 16 min; bacterial (C. kluyveri) enzyme, not human | inhibition, % at 20 µM | actives 0.69% (n = 190,000) | AID 1217, 2008;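 active = primary screen inhibition at 20 µM above a set limit, cut at about 50% in these data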;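 also: plate controls were DMSO with full reaction for no effect and wells lacking NADH for full effect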
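Assay system: diaphorase enzyme from Clostridium kluyveri. Quantity: enzyme working solution with 0.14 U/mL diaphorase. Schedule: reaction incubation of 16 min at room temperature. Technique: resorufin fluorescence, excitation 544 nm, emission 590 nm. Controls: No-NADH positive control and DMSO neutral control.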
Tb hexokinase: Trypanosoma brucei hexokinase 1 inhibitors, primary screen, biochemical, G6PDH-coupled NADH absorbance, MLSCN library. hexokinase 1 [Trypanosoma brucei]. recombinant TbHK1, G6PDH-coupled NADH A340. inhibition, % at 10 µM. actives 0.11% (n = 220,000). AID 1430, 2008;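 active = inhibition of 50% or more in the single-dose primary screen; inactive = inhibition below 50%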
PfGluPho inh: PfG6PD enzyme inhibitors, primary screen, biochemical, fluorescence intensity, uHTS | glucose-6-phosphate dehydrogenase-6-phosphogluconolactonase (Plasmodium falciparum 3D7) | PfGluPho enzyme, NADPH resazurin-diaphorase fluorescence | inhibition, % at 20 µM | actives 0.78% (n = 350,000);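 active = inhibition reaching at least a set limit at 20 µM in the primary screen, cut at about 59% in these data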;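 also: 0% = DMSO wells with substrate and 100% = DMSO wells lacking glucose-6-phosphate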
HKDC1 inhibitor: HKDC1 hexokinase inhibitors, primary screen, biochemical, fluorescence, uHTS; Q2TB90; recombinant HKDC1, G6PDH/diaphorase resazurin coupled fluorescence; inhibition, % at 20 µM; actives 0.16% (n = 340,000); AID 493160, 2011;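 active = inhibition above about 35% when tested at 20 µM, limit read from the data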;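 also: plate controls were DMSO wells with enzyme for no effect and DMSO wells lacking enzyme for full effect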
Target sequence (Q2TB90 whole entry, looked up): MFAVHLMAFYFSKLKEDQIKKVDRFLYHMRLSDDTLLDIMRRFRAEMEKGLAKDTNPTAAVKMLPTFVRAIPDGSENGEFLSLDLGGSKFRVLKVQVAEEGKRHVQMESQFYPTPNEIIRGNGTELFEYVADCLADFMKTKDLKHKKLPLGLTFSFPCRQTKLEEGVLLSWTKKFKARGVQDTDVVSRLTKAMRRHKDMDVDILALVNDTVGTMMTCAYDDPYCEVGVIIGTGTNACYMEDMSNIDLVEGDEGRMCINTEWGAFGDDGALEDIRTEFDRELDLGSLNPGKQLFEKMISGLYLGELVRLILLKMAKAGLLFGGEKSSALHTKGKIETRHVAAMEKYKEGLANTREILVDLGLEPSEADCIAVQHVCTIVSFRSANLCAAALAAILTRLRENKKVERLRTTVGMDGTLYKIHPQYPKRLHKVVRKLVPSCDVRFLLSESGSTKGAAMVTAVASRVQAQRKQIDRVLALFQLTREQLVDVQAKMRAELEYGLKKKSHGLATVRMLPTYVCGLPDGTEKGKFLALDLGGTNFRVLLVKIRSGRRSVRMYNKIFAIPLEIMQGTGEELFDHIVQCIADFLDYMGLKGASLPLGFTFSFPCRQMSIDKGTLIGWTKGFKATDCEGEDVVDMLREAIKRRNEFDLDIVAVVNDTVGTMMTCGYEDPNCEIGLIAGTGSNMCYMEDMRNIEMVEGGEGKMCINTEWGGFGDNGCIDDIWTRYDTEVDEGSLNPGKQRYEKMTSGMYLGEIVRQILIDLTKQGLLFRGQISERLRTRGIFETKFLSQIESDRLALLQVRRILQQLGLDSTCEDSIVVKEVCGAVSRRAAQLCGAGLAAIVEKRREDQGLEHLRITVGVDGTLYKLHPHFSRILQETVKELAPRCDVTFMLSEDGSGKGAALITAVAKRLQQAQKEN
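Test system: Recombinant HKDC1 (HK5) hexokinase enzyme, produced in-house | Input: HKDC1 at 5 µg/mL | Buffer or medium: Tris pH 8.0 buffer with MgCl2, Tween-20, BSA, BME | Schedule: 90 min reaction incubation at room temperature, dark | Technique: Resazurin-to-resorufin fluorescence via G6PDH and diaphorase coupling, 525/613 nm | Controls: DMSO wells with and without enzyme mix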
PfG6PD confirm: PfG6PD inhibitors, hit retest, confirmation, biochemical, fluorescence intensity, single concentration. shares compounds with PfGluPho inh. recombinant PfGluPho, NADPH-diaphorase-resazurin fluorescence. inhibition, % at 20 µM. actives 34% (n = 2,400). AID 504753, 2011;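 active = inhibition of at least 50% at 20 µM in any single replicate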;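 also: 0% = DMSO with substrate and 100% = DMSO lacking glucose-6-phosphate substrate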
Diaphorase 10uM: diaphorase inhibitors and chemical oxidizers, confirmation, counter-screen for P. falciparum G6PD inhibitor project, biochemical, fluorescence intensity, 10 µM NADPH; shares compounds with PfGluPho inh; diaphorase-coupled resazurin reduction, NADPH 10 uM; inhibition, % at 20 µM; actives 39% (n = 820); AID 504862, 2011;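 active = average inhibition reaching 50% or more with the compound at 20 µM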;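 also: resorufin red fluorescence formed as diaphorase reduces resazurin using NADPH; 0% = DMSO with enzyme and 100% = DMSO without enzyme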
Diaphorase 30uM: diaphorase inhibitors and chemical oxidizers, confirmation, counter-screen for P. falciparum G6PD inhibitor project, biochemical, fluorescence intensity, 30 µM NADPH. shares compounds with PfGluPho inh. Diaphorase/resazurin coupled assay, resorufin fluorescence. inhibition, % at 20 µM. AID 504863, 2011. actives 29% (n = 820);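 active = inhibition averaging 50% or more, tested at 20 µM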;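 also: 0% = DMSO with enzyme and 100% = DMSO wells lacking diaphorase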
* marks the source's active call; other numbers are inactive results; . = no result shown.

SMILES	G6PDH counter	Diaph act CS	Diaph inh CS	Tb hexokinase	PfGluPho inh	HKDC1 inhibitor	PfG6PD confirm	others
O=S(=O)(c1ccc(S(=O)(=O)N2CCCC2)cc1)N1CCCCC1	.	.	.	.	2.1	-6.7	.
O=C(Cc1cccs1)N/N=C\c1ccc([N+](=O)[O-])s1	2.9	1.1	-9.3	4.5	27.5	-7.2	.
CCCCCC(=O)N1C[C@@H](n2cc(C3CC3)nn2)[C@H](O)C[C@@H]1c1ccc(C)cc1	.	.	.	.	-2.2	.	.
COc1cccc(C2(c3cccc(OC)c3)CC2C(=O)Nc2ccccc2Cl)c1 (stereo not given)	-17.3	0.8	19.5	-4.1	87.6*	-1.8	36.5
COc1ccc2oc(C(=O)OCc3nnc(-c4ccccc4)o3)c(C)c2c1	.	.	.	.	0.9	-3.3	.
Cc1[nH]c(=S)c(C#N)c(C)c1C(=O)Nc1ccccc1	1.7	0.9	13.8	-8.6	61.8*	-5.7	37.4
COC(=O)c1ccccc1Oc1cc(C(F)(F)F)nc(-c2ccccn2)n1	.	.	.	.	5.5	-2.2	.
CC(C)c1nc2sc3c(=O)n(N)cnc3c2c2c1COC(C)(C)C2	4.2	0.5	49.3	-6.0	60.5*	27.6	14.5
Cc1ccc(O)c(N=Cc2cccs2)c1	36.3	0.7	29.7	-0.2	70.9*	15.1	45.0
COc1ccc(NC(=O)CN(C)C(=O)CCNC(=O)c2ccccc2OC)cc1	.	.	.	.	-9.1	-5.0	.
COc1ccc(CN(Cc2cccn2C)S(=O)(=O)c2ccc(C)cc2)cc1	.	.	.	-0.1	66.4*	2.5	2.2
Cc1ccccc1CS(=O)(=O)CCC(=O)NCCCN1CCN(c2ccccc2F)CC1	7.5	0.9	9.7	-3.7	-13.6	-1.6	.
COc1cc(CN2CCN(CCCc3ccccc3)C(CCO)C2)cc(OC)c1O (stereo not given)	.	.	.	.	60.9*	21.6	56.8*	Diaphorase 10uM=6.7;Diaphorase 30uM=1.0
CC1(C)CC2(CC(c3ccccc3F)c3ccc(O)c(O)c3O2)NC(=S)N1 (stereo not given)	29.3	0.3	67.7*	-2.9	66.1*	7.5	70.3*	Diaphorase 10uM=23.4;Diaphorase 30uM=13.4
CCN1C[C@@H]2[C@@H]3C(=O)N(Cc4ccccc4)C(=O)[C@@H]3[C@](Cc3ccccc3)(C1=O)N2C(=O)c1ccc(Br)cc1	.	.	.	.	12.6	-0.9	.
CCOC(=O)c1sc(=S)n(C)c1NC(=O)c1ccc(F)cc1	18.6	1	0.1	-30.3	72.0*	-11.6	40.7
CCC(=O)N/N=C/c1ccc(-c2ccc([N+](=O)[O-])cc2)o1	11.3	0.7	26.9	-19.9	1.7	-0.5	.
COc1ccc2nc(NC(=S)N(C)C)sc2c1	4.0	0.9	5.0	-37.5	70.3*	-9.7	12.6
COc1cc(/C=C2\SC(=S)N(NC(=O)c3cccnc3)C2=O)ccc1O	.	.	.	-2.3	-51.8	-1.8	.
CC(C)Nc1nc(Cl)nc(Nc2ccccc2)n1	.	.	.	.	0.3	1.9	.
Cc1ccc(S(=O)(=O)/N=C(\c2ccccc2)N(C)S(=O)(=O)c2ccc(C)cc2)cc1	-6.8	0.8	18.1	-2.0	55.2	-1.6	.
COC(=O)c1c(NC(=O)Cc2ccccc2)sc2c1CCN(C(C)C)C2	.	.	.	.	-10.9	-3.5	.
